Rows were chosen to be rich in hits. Some 4.1% of all compounds tested hit in one or more screens of this group.
Cl transport mod = KCC2 (human) Cl- transport modulation. Q9H2X9. KCC2 cells, thallium flux FluoZin-2 fluorescence. B-score of Tl+ flux slope (higher = more flux/activation; lower = inhibition) at 10 µM. hit rate 2.2% among 190,000. AID 1456;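 active means thallium flux slope and its plate-corrected score both differing from the plate sample mean at a set confidence after two filtering rounds, in either direction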;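 further: slope of fluorescence scaled to starting intensity during 10 to 20 s after thallium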
KCNK3 inh = human KCNK3 channel inhibition, primary screen | hit rate 0.84% among 340,000 | B-score at 10 µM | O14649 | CHO-KCNK3 thallium flux, FluxOR fluorescence; active compounds read low;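 active means B-score under library mean minus 4 SD, starting fluorescence ratio at most library mean plus 5 SD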;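 further: more negative B-score means stronger inhibition of thallium flux through KCNK3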
KCNK9 inh = inhibitors of human KCNK9 two-pore domain potassium channel | B-score at 10 µM | hit rate 1.2% among 310,000 | AID 488922 | HEK293 KCNK9, FluxOR thallium flux fluorescence; active compounds read low;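 active means ratio B-score over 3 SD below the library mean, with starting fluorescence within 5 SD of its mean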;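 further: negative B-score means less thallium flux so channel inhibition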
KCNQ1 inh = blocks the human KCNQ1 potassium channel; hit rate 1.3% among 310,000; CHO-K1 KCNQ1, FluxOR thallium flux fluorescence; active compounds read high; P51787; B-score at 10 µM;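 active means compounds whose thallium flux B-score, printed positive for inhibition, exceeds three library SD while starting fluorescence stays within three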;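 further: channel opened by potassium depolarization with thallium stimulus after 20 min compound exposure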
KCNQ1 act = potentiates or activates the human KCNQ1 potassium channel; P51787; CHO-K1 KCNQ1, thallium flux FluxOR fluorescence; active compounds read high; B-score at 10 µM; hit rate 0.35% among 310,000;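 active means fluorescence ratio B-score, a plate-corrected score, at least three library SD, with initial intensity B-score within 5 SD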
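assay system = CHO-K1 cells stably expressing KCNQ1 | medium = assay buffer, equal DMSO in all wells | timing = 37 °C overnight plating, 90-min dark dye load, 20-min compound pretreatment | measured by = kinetic FluxOR thallium fluorescence, 10-s 1-Hz baseline, 110-s post-stimulus read | measure = fluorescence change relative to baseline, converted to B score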
hERG protect = shields human hERG channel from block by proarrhythmic agents; CHO-hERG, FluxOR thallium flux, dofetilide IC70 present; activation (rescue from dofetilide block), less the hit threshold, % at 10 µM; hit rate 0.51% among 310,000;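 active means activation above the mean of controls blocked by dofetilide plus 5 SD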;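 further: thallium influx through hERG after potassium depolarization seen as dye fluorescence rise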
Target sequence (Q12809 whole entry, looked up): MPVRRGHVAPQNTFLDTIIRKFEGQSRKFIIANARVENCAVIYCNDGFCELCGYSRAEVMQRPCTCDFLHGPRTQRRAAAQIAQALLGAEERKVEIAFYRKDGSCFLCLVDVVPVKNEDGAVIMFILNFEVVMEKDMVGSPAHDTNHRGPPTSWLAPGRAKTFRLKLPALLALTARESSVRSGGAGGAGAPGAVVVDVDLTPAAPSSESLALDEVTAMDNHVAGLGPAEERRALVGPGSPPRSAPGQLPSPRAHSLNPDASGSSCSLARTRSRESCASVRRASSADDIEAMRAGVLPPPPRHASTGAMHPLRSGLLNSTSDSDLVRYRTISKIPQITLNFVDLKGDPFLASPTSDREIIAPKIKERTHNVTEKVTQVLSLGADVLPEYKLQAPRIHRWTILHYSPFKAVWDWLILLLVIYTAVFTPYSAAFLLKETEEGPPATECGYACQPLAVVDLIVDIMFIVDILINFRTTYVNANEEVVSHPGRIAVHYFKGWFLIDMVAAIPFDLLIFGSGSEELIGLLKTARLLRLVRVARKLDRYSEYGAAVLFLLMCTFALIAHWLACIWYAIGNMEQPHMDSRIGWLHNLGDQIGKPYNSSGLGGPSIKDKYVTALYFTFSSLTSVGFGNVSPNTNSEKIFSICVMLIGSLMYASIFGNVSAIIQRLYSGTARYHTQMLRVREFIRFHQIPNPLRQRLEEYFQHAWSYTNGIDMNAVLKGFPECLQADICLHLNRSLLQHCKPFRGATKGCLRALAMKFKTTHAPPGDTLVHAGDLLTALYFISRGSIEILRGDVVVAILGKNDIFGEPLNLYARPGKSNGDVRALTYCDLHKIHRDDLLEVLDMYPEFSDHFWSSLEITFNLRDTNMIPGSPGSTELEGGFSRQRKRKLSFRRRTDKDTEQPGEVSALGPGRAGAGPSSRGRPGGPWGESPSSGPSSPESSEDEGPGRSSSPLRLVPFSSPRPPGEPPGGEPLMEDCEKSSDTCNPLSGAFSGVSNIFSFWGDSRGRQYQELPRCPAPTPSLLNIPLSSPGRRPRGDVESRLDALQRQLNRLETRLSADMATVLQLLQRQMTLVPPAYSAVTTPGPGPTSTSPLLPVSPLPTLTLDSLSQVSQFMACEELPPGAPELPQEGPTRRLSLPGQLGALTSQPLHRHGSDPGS
Starred values were filed as active, the others as inactive; i = inactive; x = not tested or not shown.

SMILES	Cl transport mod	KCNK3 inh	KCNK9 inh	KCNQ1 inh	KCNQ1 act	hERG protect
Cc1cccc2cc(C#N)c(SCCN3CCCCC3)nc12	3.6*	x	i	i	i	-9
CC(C)NC(=O)c1ccc(CSCc2ccccc2Cl)o1	x	i	i	i	i	-4
CC(=O)Nc1ccc(-n2c(C)nc(=O)c(-c3ccccc3)c2C)cc1	x	i	i	i	i	4.7*
O=c1c2cc(Cl)ccc2[nH]c(=S)n1Cc1ccco1	20*	i	i	i	i	-14
Nc1ccc(C(=O)OCC(=O)N2c3ccccc3Sc3ccccc32)cc1[N+](=O)[O-]	-1.4	i	x	x	x	x
Cc1ccc(CSc2ncnc3c2cnn3-c2ccc(C)cc2)cc1	16*	i	i	i	i	-9
O=C(NC(=S)Nc1ccc(N2CCOCC2)c(Cl)c1)C(c1ccccc1)c1ccccc1	0.78	i	i	6*	i	-6
COc1ccc(Cn2c(=S)[nH]c3ccsc3c2=O)cc1	26*	i	i	i	i	-9
Cc1sc(NC(=O)COc2ccccc2)c(C#N)c1-c1ccccc1	0.24	i	i	i	i	-5
Cc1cc(NC(=O)c2sccc2C)n(-c2nc3ccccc3[nH]2)n1	2.2	i	-7*	i	i	-6
O=c1c(-c2ccc(Cl)cc2)[n+]([O-])c2ccccc2n1O	9.6*	i	i	i	32*	40*
COc1ccc(CCn2c(C)nc3ccccc3c2=O)cc1OC	x	i	i	i	i	-19
O=[N+]([O-])CC(c1ccccc1)c1c[nH]c2ccccc12 (stereo not given)	x	i	i	i	i	-4
CCOc1ccc(OCCCCOc2ccccc2C(C)=O)cc1	0.017	i	i	7*	i	-16
CC(C)(C)C1=CC(O)(c2ccccc2)C=C(C(C)(C)C)C1=O	x	i	i	8*	i	-13
COCCN(CCOC)Cc1c(O)ccc2c3c(c(=O)oc12)CCC3	-0.014	i	-7.1*	i	i	-7
COc1cccc(CN2CCN(S(=O)(=O)c3ccc(Br)cc3)CC2)c1	2	-9.7*	i	i	i	-3
COc1ccc(C(=O)C2CCCN(C(=O)c3ccccc3C(C)=O)C2)cc1F (stereo not given)	-1.4	i	i	i	i	-7
CCCn1c2c(c(O)c(C(=O)Nc3nccs3)c1=O)CCCC2	-0.81	i	-6.6*	i	i	-3
O=C(CCCn1nnnc1CN1CCOCC1)N1CCN(c2ccccc2F)CC1	x	i	i	i	8*	-9
O=C(COC(=O)/C=C/c1ccc([N+](=O)[O-])cc1)NCc1ccco1	1	i	i	i	i	-5
CCOC(=O)/C(C#N)=C\c1ccc(CC)s1	0.011	i	i	i	i	-3
COc1ccc(NC(=O)/C(C#N)=C/c2cccnc2)c(OC)c1	x	i	i	i	i	-14
Cc1cc([N+](=O)[O-])ccc1NC(=O)c1csc(C)c1C	x	i	i	i	i	-8
CC(NCc1ccc([N+](=O)[O-])cc1)C1COc2ccccc2O1 (stereo not given)	x	i	i	i	i	-3
SMILES	Cl transport mod	KCNK3 inh	KCNK9 inh	KCNQ1 inh	KCNQ1 act	hERG protect
CN1C(=O)c2cccc3c(N(C)C)ccc(c23)C1=O	x	i	i	6*	i	-16
COC(=O)c1cc2c(ccn2-c2ccc(F)cc2)n1Cc1ccc(OC)cc1	-0.011	i	i	i	i	-6
C1CCC(c2nn3c(-c4n[nH]c5c4CCC5)nnc3s2)CC1	-0.45	i	i	i	i	-15
O=C(CSc1nnc(-c2ccc(Cl)cc2)n1Cc1ccco1)c1cccs1	x	i	i	i	i	-4
COc1ccc(C(=O)O/N=C2\C(=O)N(C)c3ccccc32)cc1	x	i	i	i	i	-12
COC(=O)c1ccc(CN(c2ccc(C(=O)O)c(O)c2)S(=O)(=O)c2ccc(Cl)c([N+](=O)[O-])c2)cc1	x	i	i	7*	i	-18
CC(=O)SC1CC(=O)C=C2CCC3C4CCC(=O)OC4(C)CCC3C21C (stereo not given)	x	i	x	x	x	x
C=CCn1c(SCC(=O)c2ccc(O)c(O)c2)nnc1-c1cccc(OC)c1	x	i	x	x	x	x
COc1ccc(-c2csc(NC(=S)NC(=O)c3ccco3)n2)cc1Br	x	i	i	i	i	11*
CCC(=O)Nc1ccc(/C(C)=N/NC(=O)c2c(Br)c(C)nn2C)cc1	-1.5	i	i	i	i	-11
COc1ccc(Cl)cc1NC(=O)c1sc2nc(C)nc(N3CCOCC3)c2c1C	x	i	i	i	i	-7
S=C(NCC1CCCO1)N1CCc2ccccc2C1 (stereo not given)	x	i	i	i	i	-5
O=C(NC(=S)N1CCN(c2nc(-c3ccccc3)cs2)CC1)c1cncc(Br)c1	70*	i	i	i	56*	89*
CC(=O)O[C@H]1[C@H](C)OC=C[C@@H]1OC(C)=O	x	i	i	i	i	-4
Cc1nnnn1/C(=C\c1ccccc1)C(=O)OCC(=O)Nc1ccc(Cl)cc1F	x	i	i	i	7*	-13
O=C(NC1CC2CCC(C1)N2C(=O)NCc1ccccc1)C1CC1 (stereo not given)	-0.11	i	i	i	i	13*
O=C(CSc1nc(-c2ccccc2)nc2ccc(F)cc12)Nc1ccc(C(=O)O)cc1	0.37	i	i	i	i	-11
COc1ccc(N2C(=O)c3ccccc3C2O)cc1 (stereo not given)	x	i	i	i	i	-4
O=C(Nc1ccc(C(=O)N2CCCCC2)cc1)c1ccccc1Br	x	i	i	i	i	-4
CCC(=O)N1CCN(c2ccccc2NC(=O)COc2cccc(C)c2)CC1	13*	i	i	i	i	-19
Cc1csc2c(N3CCC(C(=O)O)CC3)ncnc12	-1.3	i	i	i	i	-4
O=C(NCCc1cccnc1)c1cc(COc2ccc(F)cc2Cl)on1	x	i	i	i	i	-6
CC(C)(C)[C@@H]1CCC(=O)N(CC[C@H](Sc2ccccc2)c2ccccc2)CC1	x	i	i	6*	i	-4
Cn1c(=O)c(C#N)c(-c2ccc(F)cc2)c2cc(C(=O)c3cc(Cl)cc(Cl)c3O)cnc21	-3	i	i	11*	i	-15
